Measurements: ChEMBL document CHEMBL2390862, “Enmein-type diterpenoid analogs from natural kaurene-type oridonin: Synthesis and their antitumor biological evaluation” (Eur J Med Chem, 2013)

Assays:
Format in all cases: functional, cell-based
[1] = Cytotoxicity against human CaEs17 cells after 72 hrs by MTT assay; details: CaEs17, 72 h
Summary of the method: (§1)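 K562, CaEs-17, Bel-7402 and MGC-803 cells in log phase seeded at 5 × 10⁴ cells/mL, incubated with or without test compounds at 37 °C, 5% CO₂; after 72 h MTT (5 mg/mL stock) added for 4 h, formazan dissolved in DMSO, OD read at 490 nm. Negative reference 0.1% DMSO, Taxol positive control. IC50 as mean ± S.D. of three independent experiments.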

Bel-7402 = assay: Cytotoxicity against human Bel7402 cells after 72 hrs by MTT assay; details: Bel-7402, 72 h; summary of the method: as §1
MGC-803 = assay: Cytotoxicity against human MGC803 cells after 72 hrs by MTT assay; details: MGC-803, 72 h; summary of the method: as §1
K562 = assay: Cytotoxicity against human K562 cells after 72 hrs by MTT assay; details: K562, 72 h; summary of the method: as §1

Compound | IC50 [1] | IC50 (Bel-7402) | IC50 (MGC-803) | IC50 (K562)
C=C1C(=O)[C@@]23C(=O)O[C@H]4CCC(C)(C)[C@H]5[C@H](O)OC[C@@]45[C@@H]2CC[C@@H]1[C@H]3OC(=O)c1ccc(C)cc1 | 450 nM | 1010 nM | 610 nM | 140 nM
C=C1C(=O)[C@@]23C(=O)O[C@H]4CCC(C)(C)[C@H]5[C@H](O)OC[C@@]45[C@@H]2CC[C@@H]1[C@H]3OC(=O)c1cc(F)c(F)c(F)c1F | 1890 nM | 890 nM | 1240 nM | 1040 nM
C=C1C(=O)[C@@]23C(=O)O[C@H]4CCC(C)(C)[C@H]5[C@H](O)OC[C@@]45[C@@H]2CC[C@@H]1[C@H]3OC(=O)c1ccc(OC)cc1 | 2710 nM | 1790 nM | 3330 nM | 690 nM
C=C1C(=O)[C@@]23C(=O)O[C@H]4CCC(C)(C)[C@H]5[C@H](O)OC[C@@]45[C@@H]2CC[C@@H]1[C@H]3OC(=O)c1ccccc1Cl | 600 nM | 850 nM | 800 nM | 220 nM
CC(=O)O[C@H]1C(=O)[C@@]2(C)[C@H]([C@H](OC(=O)c3ccccc3)[C@]3(O)C[C@H](OC(=O)[C@H](O)[C@@H](NC(=O)c4ccccc4)c4ccccc4)C(C)=C1C3(C)C)[C@]1(OC(C)=O)CO[C@@H]1C[C@@H]2O [PACLITAXEL] | 430 nM |  |  | 
C=C1C(=O)[C@@]23C(=O)O[C@H]4CCC(C)(C)[C@H]5[C@H](O)OC[C@@]45[C@@H]2CC[C@@H]1[C@H]3OC(=O)c1ccccc1 | 540 nM | 1420 nM | 930 nM | 210 nM
